Assay results published in ChEMBL document CHEMBL1914413, “Using the pER8:GUS reporter system to screen for phytoestrogens from Caesalpinia sappan” (J Nat Prod, 2011).
Active and inactive are the calls of the source. No cut-off for these calls is given here.

Assays:
MCF7 [1] = assay: Antiestrogenic activity in human ER-positive MCF7 cells assessed as inhibition of 17beta estradiol-induced cell proliferation at 1 to 20 uM after 48 hrs by MTT assay; type: functional, cell-based
Arabidopsis thaliana [2] = assay: Estrogenic activity in transgenic Arabidopsis thaliana transfected with pER8:GUS plasmid assessed as beta-glucuronidase expression at 150 to 280 uM after 48 hrs using 4-methylumbelliferyl-beta-D-glucuronide by fluorometric assay; type: functional, organism-based
In short: (§1)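 Transgenic Arabidopsis pER8:GUS plants are incubated with or without test compound. GUS expression is quantified by fluorometric assay. 17β-Estradiol is the positive control, run over 0.01–100 μM.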

Arabidopsis thaliana [3] = assay: Estrogenic activity in transgenic Arabidopsis thaliana transfected with pER8:GUS plasmid assessed as beta-glucuronidase expression at 500 uM after 48 hrs using 4-methylumbelliferyl-beta-D-glucuronide by fluorometric assay; type: functional, organism-based; in short: as §1
[4] = (§2) Cytotoxicity against human Hep3B cells after 3 days by MTT assay; type: functional, cell-based, Hep 3B2; settings: 72 h
MCF7 [5] = assay: Estrogenic activity in human ER-positive MCF7 cells assessed as secreted alkaline phosphatase activity at 20 uM after 48 hrs by phospha-light reporter chemiluminescence assay; type: functional, cell-based
MCF7 [6] = assay: Antiestrogenic activity in human ER-positive MCF7 cells assessed as inhibition of 17beta estradiol-induced secreted alkaline phosphatase activity at 1 to 20 uM after 48 hrs by phospha-light reporter chemiluminescence assay; type: functional, cell-based
MCF7 [7] = assay: Antiestrogenic activity in human ER-positive MCF7 cells assessed as inhibition of 17beta estradiol-induced secreted alkaline phosphatase activity at 2 nM after 48 hrs by phospha-light reporter chemiluminescence assay; type: functional, cell-based
Arabidopsis thaliana [8] = assay: Estrogenic activity in transgenic Arabidopsis thaliana transfected with pER8:GUS plasmid assessed as beta-glucuronidase expression after 48 hrs using 4-methylumbelliferyl-beta-D-glucuronide by fluorometric assay; type: functional; in short: as §1
MCF7 [9] = assay: Estrogenic activity in human ER-positive MCF7 cells assessed as secreted alkaline phosphatase activity at 0.01 nM after 48 hrs by phospha-light reporter chemiluminescence assay; type: functional, cell-based
MCF7 [10] = assay: Cytotoxicity against human MCF7 cells after 3 days by MTT assay; type: functional, cell-based
MDA-MB-231 = assay: Cytotoxicity against human MDA-MB-231 cells after 3 days by MTT assay; type: functional, cell-based
A549 = assay: Cytotoxicity against human A549 cells after 3 days by MTT assay; type: functional, cell-based; settings: for IC50: A549, 72 h
Ca9-22 = assay: Cytotoxicity against human Ca9-22 cells after 3 days by MTT assay; type: functional, cell-based; settings: for IC50: Ca9-22, 72 h
Hep 3B2 = assay: as §2; type: functional, cell-based
HepG2 = assay: Cytotoxicity against human HepG2 cells after 3 days by MTT assay; type: functional, cell-based
MCF7 [11] = assay: Estrogenic activity in human ER-positive MCF7 cells assessed as secreted alkaline phosphatase activity after 48 hrs by phospha-light reporter chemiluminescence assay; type: functional, cell-based
MCF7 [12] = assay: Antiestrogenic activity in human ER-positive MCF7 cells assessed as inhibition of 17beta estradiol-induced secreted alkaline phosphatase activity at 20 nM after 48 hrs by phospha-light reporter chemiluminescence assay; type: functional, cell-based

In the case of `O=C1C=C2CC3(O)COc4cc(O)ccc4C3=C2C=C1O` (configuration not stated) [BRAZILEIN], the inhibition (MCF7 [1]) is reported as “Active”, the Activity (Arabidopsis thaliana [2]) is reported as “inactive” and the Activity (Arabidopsis thaliana [3]) is reported as “Active”. The IC50 [4] was 12 µM, the Activity (MCF7 [5]) was “inactive” and the inhibition (MCF7 [6]) was “Active”.

For `O=C(c1ccc(OCCN2CCCCC2)cc1)c1c(-c2ccc(O)cc2)sc2cc(O)ccc12`, the inhibition (MCF7 [7]) was “Active”.

In the case of `C[C@]12CC[C@@H]3c4ccc(O)cc4CC[C@H]3[C@@H]1CC[C@@H]2O`, the Activity (Arabidopsis thaliana [8]) is reported as “Dose-dependent effect” and the Activity (MCF7 [9]) is reported as “Active”.

In the case of `COc1cccc2c1C(=O)c1c(O)c3c(c(O)c1C2=O)C[C@@](O)(C(=O)CO)C[C@@H]3O[C@H]1C[C@H](N)[C@H](O)[C@H](C)O1` [DOXORUBICIN], the IC50 [4] is reported as 1.03 µM.

For `Oc1ccc(C[C@@]2(O)COc3cc(O)ccc3[C@@H]2O)cc1`, the Activity (Arabidopsis thaliana [2]) was “inactive”, the Activity (Arabidopsis thaliana [3]) was “Active” and the Activity (MCF7 [10]) was “inactive”. For the same compound, the Activity (MDA-MB-231) was “inactive”, the Activity (A549) was “inactive” and the Activity (Ca9-22) was “inactive”. For the same compound, the Activity (Hep 3B2) was “inactive” and the Activity (HepG2) was “inactive”.

In the case of `O=c1c(-c2ccc(O)cc2)coc2cc(O)cc(O)c12`, the Activity (MCF7 [11]) is reported as “Dose-dependent effect” and the inhibition (MCF7 [6]) is reported as “Active”.

For `COc1cc(O)ccc1C(=O)/C=C/c1ccc(O)cc1`, the MAC (Arabidopsis thaliana [8]) was 2.8 µM, the IC50 (MCF7 [10]; MCF7, 72 h) was 51.4 µM and the IC50 (MDA-MB-231; MDA-MB-231, 72 h) was 44.4 µM. The IC50 (A549) was 32.6 µM, the IC50 (Ca9-22) was 57.6 µM and the IC50 [4] was 17.9 µM. For the same compound, the IC50 (HepG2; HepG2, 72 h) was 7.37 µM and the Activity (MCF7 [5]) was “Active”.

With `O=c1c(O)coc2cc(O)ccc12` the MAC (Arabidopsis thaliana [8]) was 8.8 µM, the Activity (MCF7 [10]) was “inactive” and the Activity (MDA-MB-231) was “inactive”. For the same compound, the Activity (A549) was “inactive”, the Activity (Ca9-22) was “inactive” and the Activity (Hep 3B2) was “inactive”. The Activity (HepG2) was “inactive” and the Activity (MCF7 [5]) was “Active”.

For `O=C1c2ccc(O)cc2OC[C@]1(O)Cc1ccc(O)cc1`, the MAC (Arabidopsis thaliana [8]) was 10.9 µM, the Activity (MCF7 [10]) was “inactive” and the Activity (MDA-MB-231) was “inactive”. The Activity (A549) was “inactive”, the Activity (Ca9-22) was “inactive” and the Activity (Hep 3B2) was “inactive”. For the same compound, the Activity (HepG2) was “inactive”, the Activity (MCF7 [5]) was “Active” and the Activity (MCF7 [11]) was “Dose-dependent effect”.

With `O=C1c2ccc(O)cc2OC[C@@H]1O` the Activity (Arabidopsis thaliana [2]) was “inactive”, the Activity (Arabidopsis thaliana [3]) was “Active” and the Activity (MCF7 [10]) was “inactive”. The Activity (MDA-MB-231) was “inactive”, the IC50 (A549) was 80.7 µM and the IC50 (Ca9-22) was 62.2 µM. The IC50 [4] was 47.2 µM, the Activity (HepG2) was “inactive” and the Activity (MCF7 [5]) was “inactive”.

In the case of `CC1(C)O[C@H]2c3ccc(O)cc3OC[C@@]2(Cc2ccc(O)c(O)c2)O1`, the Activity (Arabidopsis thaliana [2]) is reported as “inactive”, the Activity (Arabidopsis thaliana [3]) is reported as “Active” and the Activity (MCF7 [10]) is reported as “inactive”. The Activity (MDA-MB-231) was “inactive”, the Activity (A549) was “inactive” and the Activity (Ca9-22) was “inactive”. For the same compound, the Activity (Hep 3B2) was “inactive”, the Activity (HepG2) was “inactive” and the Activity (MCF7 [5]) was “Active”.

In the case of `Oc1ccc2c(c1)OC[C@]1(O)Cc3cc(O)c(O)cc3[C@H]21` [BRAZILIN], the inhibition (MCF7 [1]) is reported as “Active”, the Activity (Arabidopsis thaliana [2]) is reported as “inactive” and the Activity (Arabidopsis thaliana [3]) is reported as “Active”. The IC50 [4] was 15.9 µM, the Activity (MCF7 [5]) was “inactive” and the inhibition (MCF7 [6]) was “Active”.

For `CC/C(=C(\c1ccccc1)c1ccc(OCCN(C)C)cc1)c1ccccc1`, the inhibition (MCF7 [12]) was “Active”.

In the case of `Oc1ccc(C[C@@]2(O)COc3cc(O)ccc3[C@H]2O)cc1`, the Activity (Arabidopsis thaliana [2]) is reported as “inactive”, the Activity (Arabidopsis thaliana [3]) is reported as “Active” and the Activity (MCF7 [10]) is reported as “inactive”. For the same compound, the Activity (MDA-MB-231) was “inactive”, the Activity (A549) was “inactive” and the Activity (Ca9-22) was “inactive”. For the same compound, the Activity (Hep 3B2) was “inactive” and the Activity (HepG2) was “inactive”.

With `O=C1c2ccc(O)cc2OC[C@@H]1Cc1ccc(O)c(O)c1` the MAC (Arabidopsis thaliana [8]) was 2.7 µM, the Activity (MCF7 [10]) was “inactive” and the Activity (MDA-MB-231) was “inactive”. For the same compound, the Activity (A549) was “inactive”, the Activity (Ca9-22) was “inactive” and the Activity (Hep 3B2) was “inactive”. The Activity (HepG2) was “inactive”, the Activity (MCF7 [5]) was “Active” and the Activity (MCF7 [11]) was “Dose-dependent effect”.
